From ChEMBL document CHEMBL1124216, “A novel class of potential central nervous system agents. 3-Phenyl-2-(1-piperazinyl)-5H-1-benzazepines” (1988) come the findings set out here.

Broadly, the inhibition in vivo is the share of the control response that was lost under treatment. Higher therefore signals strong suppression. The term Inhibition denotes the drop in the measured response relative to a control, in per cent. High values mean a strong effect, low ones a weak effect. One may read the ED50 as the midpoint of the dose-response relation. A high value points to a need for a large dose.

Holding throughout (assay type): functional
Assay [1] concerns Mus musculus. Put plainly: Antiexploratory activity (EXPL) of mice determined by an antimex activity meter, 50 mg/kg of dose was administered perorally; No inhibition. The following applies: route oral.
Assay [2] relates to Mus musculus. The assay can be described thus: 3,4 -Dihydroxy phenylacetic acid (DOPAC) levels in mouse brain at 10 mg/kg dose. In a few lines:
(§1)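 Male Std-ddY mice, 20-25 g, dosed orally with compound in 0.5% aqueous tragacanth. DOPAC was measured fluorometrically after purification by column chromatography on Sephadex G-10 and QAE-Sephadex. Brains from five mice per compound were pooled for each determination.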

Assay [3] has as its system Mus musculus. The assay can be described thus: Exploratory activity of mice determined by an antimex activity meter, 50 mg/kg of dose was administered perorally. In a few lines:
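Male Std-ddY mice (20-25 g), five per dose; compound in 0.5% aqueous tragacanth given orally. Two hours later each mouse placed in an Animex activity meter cage and locomotor activity counted for 3 min. Mean suppression expressed as percent inhibition of control; ED50 by Litchfield-Wilcoxon.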

In assay [4] the test system is Mus musculus. The assay can be described thus: The homovanillic acid (HVA) levels in mouse brain at 10 mg/kg of dose. In a few lines: (§2)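 Mice dosed orally in 0.5% aqueous tragacanth; brains of five mice per compound pooled. Homovanillic acid measured in brain extracts and reported as brain level.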
Assay [5] relates to Mus musculus. The assay can be described thus: 3,4 -Dihydroxy phenylacetic acid (DOPAC) levels in mouse brain at 50 mg/kg dose. A digest of the protocol:
as §1

For the next assay, the system named is Canis familiaris. Put plainly: Inhibition of apomorphine induced emesis in dogs at 1 mg/kg of dose. The following applies: Canis lupus familiaris. In a few lines: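 Beagle dogs (10-15 kg), groups of three, given compound po in a gelatin capsule; 2 h later apomorphine hydrochloride 0.3 mg/kg sc. Vomiting counted for 1 h; mean inhibition as percent of control. ED50 is the dose giving 50% inhibition of emesis, by Litchfield-Wilcoxon.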

Assay [6] has as its system Mus musculus. Put plainly: The homovanillic acid (HVA) levels in mouse brain at 50 mg/kg of dose. A digest of the protocol: as §2
Assay [7] has as its system Mus musculus. The assay can be described thus: Antitremorine activity(TRM) of mice after peroral administration of 100 mg/kg of compound; No inhibition. The following applies: route oral.
Assay [8] concerns Mus musculus. The assay can be described thus: Antimaximal electroshock seizure (MES) activity in mice after peroral administration of 100 mg/kg of compound; 0/5. Particulars: route oral. Background: Protection in the maximal electroshock model is a classic sign of anticonvulsant action.
The subject of assay [9] is Mus musculus. Put plainly: Antireserpine activity (RES) of mice after peroral administration of 100 mg/kg of compound; No inhibition. Particulars: route oral.
Assay [10] deals with Mus musculus. The assay can be described thus: Antiexploratory activity (EXPL) of mice determined by an antimex activity meter, 100 mg/kg of dose was administered perorally; Moderate inhibition (51-71%). Particulars: route oral.
Assay [11] concerns Mus musculus. The assay can be described thus: Antiexploratory activity (EXPL) of mice determined by an antimex activity meter, 100 mg/kg of dose was administered perorally; Slight inhibition (31-50%). The following applies: route oral.
The test system of assay [12] is Mus musculus. The assay can be described thus: Antimaximal electroshock seizure activity was determined in mice when administered perorally. The following applies: po.
Assay [13] deals with Mus musculus. Put plainly: Antiexploratory activity (EXPL) of mice determined by an antimex activity meter, 100 mg/kg of dose was administered perorally; No inhibition. The following applies: route oral.
Assay [14] deals with Mus musculus. Put plainly: Antipentylene tetrazole activity was determined in mice when administered perorally. The following applies: po. In a few lines:
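Groups of five male Std-ddY mice received compound orally in 0.5% tragacanth, then pentylenetetrazole 175 mg/kg ip. Blockade of the tonic extensor component scored as anticonvulsant. ED50 was the dose protecting 50% of animals (Litchfield-Wilcoxon).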

Assay [15] concerns Mus musculus. The assay can be described thus: Antimaximal electroshock seizure (MES) activity in mice after peroral administration of 100 mg/kg of compound; 5/5. The following applies: route oral.
Assay [16] deals with Mus musculus. Put plainly: Antireserpine activity (RES) of mice after peroral administration of 100 mg/kg of compound; Slight inhibition (31-50%). The following applies: route oral.
Assay [17] has as its system Mus musculus. The assay can be described thus: Antitremorine activity(TRM) of mice after peroral administration of 100 mg/kg of compound. The following applies: route oral.
For assay [18], the system named is Mus musculus. The assay can be described thus: Antimaximal electroshock seizure (MES) activity in mice after peroral administration of 10 mg/kg of compound; 0/5. Particulars: route oral.
Assay [19] concerns Mus musculus. The assay can be described thus: Antitremorine activity(TRM) of mice after peroral administration of 100 mg/kg of compound; Moderate inhibition (51-71%). Particulars: route oral.
Assay [20] concerns Mus musculus. The assay can be described thus: Antireserpine activity (RES) of mice after peroral administration of 50 mg/kg of compound; No inhibition. Particulars: route oral.
Assay [21] concerns Mus musculus. Put plainly: Antireserpine activity (RES) of mice after peroral administration of 50 mg/kg of compound; Slight inhibition (31-50%). The following applies: route oral.
Assay [22] relates to Mus musculus. Put plainly: Antimaximal electroshock seizure (MES) activity in mice after peroral administration of 100 mg/kg of compound; 4/5. The following applies: route oral.
Assay [23] relates to Mus musculus. Put plainly: Antitremorine activity(TRM) of mice after peroral administration of 100 mg/kg of compound; Slight inhibition (31-50%). The following applies: route oral.
Assay [24] relates to Mus musculus. Put plainly: Antiexploratory activity (EXPL) of mice determined by an antimex activity meter,100 mg/kg of dose was administered perorally; No inhibition.

SMILES strings stand for the structures. Where only a bound is given, the exact number is not on record here.

For the compound `CN1CCN(C2=Nc3ccccc3CC=C2c2ccc(Br)cc2)CC1.Cl.Cl`, the inhibition in vivo at 50 mg/kg was under 30% in the assay with Mus musculus [1] and 13.2% in the assay with Mus musculus [3] (Mus musculus, po). The Control with Mus musculus [2] came to 161%; in the assay on Mus musculus [4] it was 162%; in the assay on Mus musculus [5], 233%; in the assay on Mus musculus [6], 294%. Moreover, the Inhibition in the assay on Mus musculus [3] (route oral, 50 mg/kg) worked out at 13.2%. Moreover, at 1 mg/kg the inhibition in vivo in the assay on Canis familiaris was 72.5%.
Consider `CN1CCN(C2=Nc3cc(Cl)ccc3CC=C2c2ccc(Cl)cc2)CC1.Cl.Cl`, for which the inhibition in vivo at 100 mg/kg with Mus musculus [7] is under 30%; with Mus musculus [9], under 30%; in the assay on Mus musculus [10], 51%. The compound further yielded an Activity with Mus musculus [8] of 0.
Take `OC1(c2ccc(Cl)cc2)CCN(C2=Nc3ccccc3CC=C2c2ccccc2)CC1`: the inhibition in vivo at 100 mg/kg in the assay with Mus musculus [7] is under 30%; in the assay with Mus musculus [9] it was under 30%; in the assay with Mus musculus [11] it was 31%. This compound also showed an Activity with Mus musculus [8] of 0.
On to `OCCN1CCN(C2=Nc3ccc(Br)cc3CC=C2c2ccccc2)CC1`, for which the inhibition in vivo at 100 mg/kg in the assay on Mus musculus [7], in the assay on Mus musculus [13] and in the assay with Mus musculus [9] was under 30% each time. For the same compound, the figures for the ED50 with Mus musculus [12] and in the assay on Mus musculus [14] were 14.6 mg/kg and 13.2 mg/kg, respectively. The Activity with Mus musculus [15] is recorded as 5.
As to `Clc1ccc2c(c1)N=C(N1CCNCC1)C(c1ccccc1)=CC2.O=C(O)/C=C/C(=O)O`, the inhibition in vivo at 100 mg/kg in the assay on Mus musculus [7] was under 30%; in the assay on Mus musculus [16], 31%; in the assay on Mus musculus [11], 31%. In addition, in the assay on Mus musculus [8], the Activity came to 0.
In the case of `C#CCN1CCN(C2=Nc3ccc(Br)cc3CC=C2c2ccccc2)CC1`, the Activity in the assay with Mus musculus [8] came out at 0. Further, the inhibition in vivo at 100 mg/kg with Mus musculus [13], in the assay on Mus musculus [9] and with Mus musculus [17] was under 30% throughout.
Take `CCc1ccc2c(c1)CC=C(c1ccccc1)C(N1CCN(C)CC1)=N2.Cl.Cl`: the values for the Activity with Mus musculus [18] and with Mus musculus [15] were 0 and 5, respectively. The inhibition in vivo at 100 mg/kg with Mus musculus [9] was under 30%; in the assay with Mus musculus [19], 51%.
For `CCN1CCN(C2=Nc3ccccc3CC=C2c2ccc(C(F)(F)F)cc2)CC1`, the inhibition in vivo at 50 mg/kg with Mus musculus [1] and with Mus musculus [20] was under 30% each time.
As to `C1=C(c2ccccc2)C(N2CCCCC2)=Nc2ccccc2C1.Cl.Cl`, the inhibition in vivo at 100 mg/kg in the assay on Mus musculus [7] was under 30%; with Mus musculus [9], under 30%; in the assay on Mus musculus [11], 31%. In addition, the Activity with Mus musculus [8] is reported as 0.
As for `COc1ccc(C2=CCc3ccccc3N=C2N2CCN(C)CC2)cc1`, the results for the inhibition in vivo at 50 mg/kg in the assay on Mus musculus [1] and in the assay on Mus musculus [21] were under 30% and 31%, respectively.
Turning to `Cl.Cl.OCCN1CCN(C2=Nc3ccc(Cl)cc3CC=C2c2ccccc2)CC1`, the ED50 in the assay with Mus musculus [12] was found to be 49.5 mg/kg; with Mus musculus [14] it was 26.5 mg/kg. The values for the inhibition in vivo at 100 mg/kg in the assay on Mus musculus [13], in the assay with Mus musculus [9] and in the assay with Mus musculus [19] were under 30%, under 30% and 51%, respectively. Besides, the Activity was 0 in the assay with Mus musculus [18] and 4 with Mus musculus [22].
Turning to `Cl.Cl.OCCN1CCN(C2=Nc3ccccc3CC=C2c2ccccc2Cl)CC1`, the Activity in the assay with Mus musculus [8] was found to be 0. In addition, the inhibition in vivo at 100 mg/kg in the assay on Mus musculus [23] is 31%; in the assay on Mus musculus [9] it was under 30%; in the assay with Mus musculus [10], 51%.
Take `CN1CCN(C2=Nc3ccc(F)cc3CC=C2c2ccccc2)CC1.Cl.Cl`: the inhibition in vivo at 100 mg/kg is under 30% in the assay on Mus musculus [7], under 30% in the assay with Mus musculus [9] and 31% with Mus musculus [11]. Besides, the ED50 in the assay on Mus musculus [12] is over 500 mg/kg; with Mus musculus [14], over 200 mg/kg. The compound also showed an Activity in the assay on Mus musculus [8] of 0.
Compound `CCCCN1CCN(C2=Nc3ccc(CC)cc3CC=C2c2ccccc2)CC1.O=C(O)/C=C/C(=O)O` had an Activity in the assay with Mus musculus [8] of 0. Moreover, the Inhibition with Mus musculus [24] is given as under 30%. In addition, the results for the inhibition in vivo at 100 mg/kg with Mus musculus [23] and in the assay on Mus musculus [9] were 31% and under 30%, respectively.
